Experimental data from publication PMC4428392 (Anti-Cancer Agents in Medicinal Chemistry, 2014).
Where “and” joins values, the source holds several entries; their conditions need not be identical. Identical values can stand only once. Like-named read-outs stand apart in the source and are kept apart here.

How the values were obtained:
HCT-116 cells [1] = test: Cell cycle assay by flow cytometry; format: cell-based, Human; conditions: 24 h
[2] = system: cleaved PARP in HCT-116 cells; test: Level of cleaved PARP by flow cytometry; format: cell-based, Human; conditions: HCT-116, hypoxia, 30 µM, 24 h
MCF-7 = test: MTT cytotoxicity assay in normoxia and hypoxia, MCF-7; format: cell-based, Human
In short: (§1)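 MCF-7 and HCT-116 were grown in DMEM; NCI-H460 in RPMI 1640 plus 10 mM HEPES; all media had 10% FBS, pyruvate and 1.5 g/L bicarbonate. Cells were seeded at 20000/well and grown 24 h at 20% O2, 5% CO2, 37 °C. Serial compound concentrations were then given for 24 h in normoxia, or for 6 h hypoxia (3% O2) followed by 18 h normoxia. MTT was read at 545 nm. IC50 came from linear regression of % inhibition versus log concentration, and HCR = IC50 normoxia/IC50 hypoxia.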

NCI-H460 = test: MTT cytotoxicity assay in normoxia and hypoxia, NCI-H460; format: cell-based, Human; conditions: Homo sapiens
In short: as §1

[3] = system: γ-H2AX and cleaved PARP in HCT-116 cells; test: Dual-parameter γ-H2AX and cleaved PARP flow cytometry; format: cell-based, Human; conditions: 30 µM, 24 h
HCT-116 cells [4] = test: ROS analysis by flow cytometry; format: cell-based, Human
In short: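 HCT-116 cells were treated with test compound at 15 or 30 µM in normoxia or hypoxia (24 h per methods; legend states 18 h). They were stained with CM-H2DCFDA for 45 min, collected, and analysed on a FACSCalibur flow cytometer. Fluorescence was normalised to solvent control; mean ± SEM, n=3.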

γ-H2AX in HCT-116 cells = test: Level of γ-H2AX by flow cytometry; format: cell-based, Human; conditions: 30 µM, 24 h
[5] = Partition coefficient octanol/aqueous buffer pH 7.4 by HPLC; format: physicochemical; conditions: octanol/phosphate buffer pH 7.4, HPLC
In short: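 Octanol/phosphate buffer (pH 7.4) distribution was determined by HPLC at the compound retention time. Conditions: RP-18E column (4.6 × 150 mm, 5 µm) at 25 °C; isocratic water:acetonitrile 70:30 with 0.7% acetic acid at 0.5 mL/min; UV detection at 285 nm. Samples were dissolved in DMSO or methanol.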

[6] = system: caspase 3/7 in HCT-116 cells; test: Caspase 3/7 activity; format: cell-based, Human; conditions: 30 µM, 24 h
In short: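 HCT-116 cells were exposed to test compound at 30 µM for 24 h in normoxia or hypoxia. Cells were harvested, washed in PBS, centrifuged (350 g, 5 min) and stained with a FAM-FLICA caspase-3/7 inhibitor kit. Active caspase 3/7 was measured by flow cytometry. Data are mean ± SEM, n=3, compared with solvent control by one-way ANOVA with Tukey post hoc test.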

HCT-116 = test: MTT cytotoxicity assay in normoxia and hypoxia, HCT-116; format: cell-based, Human; conditions: for IC50: Homo sapiens
In short: as §1

Log P7.4 [5]: -0.42
SMILES: Nc1n[n+]([O-])c2ccccc2[n+]1[O-] [TPZ, 3-amino-1,2,4-benzotriazine-1,4-dioxide, reference compound]
G1 (%) (HCT-116 cells [1]; HCT-116, hypoxia, 15 µM): 22.5±9.4% | G2/M (%) (HCT-116 cells [1]; HCT-116, hypoxia, 15 µM): 35.2% and 35.2±4.9% | S (%) (HCT-116 cells [1]; HCT-116, hypoxia, 15 µM): 34.7±6.0% | Sub-G1 (%) (HCT-116 cells [1]; HCT-116, hypoxia, 15 µM): 7.3% and 7.3±2.7% | G1 (%) (HCT-116 cells [1]; HCT-116, hypoxia, 30 µM): 26.3±5.5% | G2/M (%) (HCT-116 cells [1]; HCT-116, hypoxia, 30 µM): 27.3% and 27.3±1.3% | S (%) (HCT-116 cells [1]; HCT-116, hypoxia, 30 µM): 29.6±4.7% | Sub-G1 (%) (HCT-116 cells [1]; HCT-116, hypoxia, 30 µM): 16.5% and 16.5±1.2% | G1 (%) (HCT-116 cells [1]; HCT-116, normoxia, 15 µM): 41.9±1.7% | G2/M (%) (HCT-116 cells [1]; HCT-116, normoxia, 15 µM): 33.1% and 33.1±3.7% | S (%) (HCT-116 cells [1]; HCT-116, normoxia, 15 µM): 21.9±2.4% | G1 (%) (HCT-116 cells [1]; HCT-116, normoxia, 30 µM): 35.3% and 35.3±1.4% | G2/M (%) (HCT-116 cells [1]; HCT-116, normoxia, 30 µM): 39.1% and 39.1±4.0% | S (%) (HCT-116 cells [1]; HCT-116, normoxia, 30 µM): 22.1±2.9% | Sub-G1 (%) (HCT-116 cells [1]; HCT-116, normoxia, 30 µM): 3.2±0.5% | cleaved PARP [2]: approximately 10% | HCR = IC50 (aerobic)/IC50 (hypoxia) (MCF-7): 6.3 | IC50 (NCI-H460; NCI-H460, 24 h, read-out: Cytotoxicity (IC50) NCI-H460 N): 85 ± 9.7 µM | IC50 (NCI-H460; NCI-H460, read-out: Cytotoxicity (IC50) NCI-H460 H): 32.9 ± 2.1 µM | cells expressing both γ-H2AX and cleaved PARP (upper right quadrant) ([3]; HCT-116, hypoxia): 1.9% | cells expressing both γ-H2AX and cleaved PARP (upper right quadrant) ([3]; HCT-116, normoxia): 0.1% | increase of ROS relative to control medium (HCT-116 cells [4]; HCT-116, hypoxia, 15 µM): 6 fold | increase of ROS relative to control medium (HCT-116 cells [4]; HCT-116, hypoxia, 30 µM): 10.5 fold | increase of ROS relative to control medium (HCT-116 cells [4]; HCT-116, normoxia, 15 µM): 1.5 fold | increase of ROS relative to control medium (HCT-116 cells [4]; HCT-116, normoxia, 30 µM): 2 fold | expression of γ-H2AX (γ-H2AX in HCT-116 cells; HCT-116, hypoxia, solvent control 4%): around 30% | effect on expression of γ-H2AX (γ-H2AX in HCT-116 cells; HCT-116, normoxia): no significant effect | level of active caspase 3/7 ([6]; HCT-116, hypoxia, solvent control 7%): about 41% | effect on level of active caspase 3/7 ([6]; HCT-116, normoxia): no apparent effect | HCR = hypoxic cytotoxicity ratio IC50 (aerobic)/IC50 (hypoxic) (HCT-116; HCT-116): 2.6 | IC50 (HCT-116; HCT-116, 24 h, read-out: Cytotoxicity (IC50) HCT-116 N): 89.1 ± 14.5 µM | IC50 (HCT-116; HCT-116, read-out: Cytotoxicity (IC50) HCT-116 H): 34.8 ± 8.3 µM | IC50 (HCT-116; HCT-116, read-out: Cytotoxicity (IC50), cell kill under hypoxia): 34.8 µM
